Values after ≈ are worked out from the molar mass of the structure shown. Active and inactive are the calls of the source. The calls are words filed in the database; no cut-off is given here.
Experiments:
[1] = tested on: Streptococcus oralis; assay: Antibacterial activity against Streptococcus oralis ATCC 9811 incubated for 16 to 20 hrs by microdilution method; type: functional
Procedure, shortened: (§1)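 CLSI broth microdilution. 2-fold serial dilutions were made in cation-adjusted Mueller–Hinton broth, with 5% lysed horse blood added for Streptococcus strains, in triplicate. Inoculum 5×10^5 CFU/mL. Plates incubated 36 °C for 16–20 h. MIC taken as the lowest concentration visibly inhibiting growth.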

[2] = tested on: Staphylococcus aureus; assay: Antibacterial activity against mecA-positive multidrug resistant Staphylococcus aureus NRS120 incubated for 16 to 20 hrs by microdilution method; type: functional
[3] = tested on: Streptococcus pyogenes; assay: Antibacterial activity against Streptococcus pyogenes ATCC 49399 incubated for 16 to 20 hrs by microdilution method; type: functional; procedure, shortened: as §1
[4] = tested on: Staphylococcus haemolyticus; assay: Antibacterial activity against Staphylococcus haemolyticus ATCC 29970 incubated for 16 to 20 hrs by microdilution method; type: functional
[5] = tested on: Staphylococcus epidermidis; assay: Antibacterial activity against Staphylococcus epidermidis ATCC 35547 incubated for 16 to 20 hrs by microdilution method; type: functional; procedure, shortened: as §1
[6] = tested on: Mus musculus; assay: AUC (0 to last) in ICR mouse peritonitis model infected with methicillin resistant Staphylococcus aureus ATCC 27660 at 20 mg/kg, iv administered as single dose measured up to 8 hrs by UPLC analysis; type: ADME, organism-based; set-up: dose 20 mg/kg, time 0 - last, route intravenous; settings: in vivo
Procedure, shortened: (§2)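 Fast PK: female ICR mice (n = 2 per time point) given single tail-vein iv injection at 5, 10 or 20 mg/kg in 25% DMSO/65% propylene glycol/10% water (2.5, 5 or 10 mg/mL); terminal cardiac blood at 5 min, 40 min, 2, 4, 8 h; plasma analysed by UPLC with internal standard calibration.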

[7] = tested on: Pseudomonas aeruginosa; assay: Antibacterial activity against Pseudomonas aeruginosa […] incubated for 16 to 20 hrs by microdilution method; type: functional; procedure, shortened: as §1
[8] = tested on: Staphylococcus aureus; assay: Antibacterial activity against vancomycin/methicillin-resistant Staphylococcus aureus VRS2 clinical isolate incubated for 16 to 20 hrs by microdilution method; type: functional
[9] = tested on: Bacillus licheniformis; assay: Antibacterial activity against Bacillus licheniformis ATCC 12759 incubated for 16 to 20 hrs by microdilution method; type: functional; procedure, shortened: as §1
[10] = tested on: HepG2; assay: Cytotoxicity against human HepG2 cells incubated for 16 hrs by XTT assay; type: cell-based; settings: HepG2, 16 h
Procedure, shortened: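 HepG2 cells were tested with an XTT viability read-out, in triplicate. IC50 was obtained by nonlinear regression.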

[11] = tested on: Enterococcus faecalis; assay: Antibacterial activity against methicillin-susceptible Enterococcus faecalis ATCC 29212 incubated for 16 to 20 hrs by microdilution method; type: functional; procedure, shortened: as §1
[12] = tested on: Staphylococcus aureus; assay: Antibacterial activity against vancomycin/methicillin-resistant Staphylococcus aureus VRS1 clinical isolate incubated for 16 to 20 hrs by microdilution method; type: functional
[13] = tested on: Escherichia coli; assay: Antibacterial activity against Escherichia coli ATCC 25922 incubated for 16 to 20 hrs by microdilution method; type: functional; procedure, shortened: as §1
[14] = tested on: Klebsiella aerogenes; assay: Antibacterial activity against Enterobacter aerogenes ATCC 35029 incubated for 16 to 20 hrs by microdilution method; type: functional; procedure, shortened: as §1
[15] = tested on: Klebsiella pneumoniae; assay: Antibacterial activity against Klebsiella pneumoniae ATCC 700603 incubated for 16 to 20 hrs by microdilution method; type: functional; procedure, shortened: as §1
[16] = tested on: Enterococcus faecium; assay: Antibacterial activity against Enterococcus faecium NCTC 7171 incubated for 16 to 20 hrs by microdilution method; type: functional; procedure, shortened: as §1
[17] = tested on: Staphylococcus aureus; assay: Antibacterial activity against mecA-positive methicillin/oxacillin/tetracycline-resistant Staphylococcus aureus ATCC 27660 incubated for 16 to 20 hrs by microdilution method; type: functional
[18] = Hemolytic activity against human RBC at 64 ug/ml relative to control; type: ADME, cell-based, Erythrocyte; settings: erythrocyte
Procedure, shortened: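 Hemolysis was measured at a fixed 64 μg/mL on a 10% red-cell suspension from heparinized human blood. Triton-X served as the positive control, and results are given as percent hemolysis.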

[19] = tested on: Acinetobacter baumannii; assay: Antibacterial activity against Acinetobacter baumannii ATCC 17961 incubated for 16 to 20 hrs by microdilution method; type: functional; procedure, shortened: as §1
[20] = tested on: Staphylococcus aureus; assay: Antibacterial activity against mecA-positive multidrug resistant Staphylococcus aureus COL NRS100 incubated for 16 to 20 hrs by microdilution method; type: functional
[21] = tested on: Bacillus cereus; assay: Antibacterial activity against Bacillus cereus ATCC 13061 incubated for 16 to 20 hrs by microdilution method; type: functional; procedure, shortened: as §1
[22] = tested on: Enterococcus faecalis; assay: Antibacterial activity against vancomycin-resistant Enterococcus faecalis 99 clinical isolate incubated for 16 to 20 hrs by microdilution method; type: functional
[23] = tested on: Staphylococcus aureus; assay: Antibacterial activity against methicillin-susceptible Staphylococcus aureus ATCC 29213 incubated for 16 to 20 hrs by microdilution method; type: functional
[24] = tested on: Mus musculus; assay: AUC (0 to last) in ICR mouse peritonitis model infected with methicillin resistant Staphylococcus aureus ATCC 27660 at 5 mg/kg, iv administered as single dose measured up to 8 hrs by UPLC analysis; type: ADME, organism-based; set-up: dose 5 mg/kg, route intravenous, time 0 - last; settings: in vivo; procedure, shortened: as §2
[25] = tested on: Staphylococcus aureus; assay: Antibacterial activity against mecA-positive multidrug resistant Staphylococcus aureus NRS119 incubated for 16 to 20 hrs by microdilution method; type: functional
[26] = tested on: Staphylococcus aureus; assay: Antibacterial activity against Staphylococcus aureus COL expressing pbp2 antisense plasmid assessed as increase in zone of inhibition after 18 to 20 hrs in presence of xylose; type: functional, organism-based
Procedure, shortened: (§3)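 MRSA COL strains carrying pbpA, pbp2, mecA or pbp3 under antisense control were grown overnight on agar with 34 μg/mL chloramphenicol. Molten chloramphenicol agar with 0 or 50 mM xylose was seeded at 1×10^7 CFU/mL and set. Compound (10 μL) was spotted on the agar, and plates were incubated 36 °C for 18–20 h. Susceptibility with and without xylose induction was compared.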

[27] = tested on: Staphylococcus aureus; assay: Antibacterial activity against Staphylococcus aureus COL expressing pbpA antisense plasmid assessed as increase in zone of inhibition after 18 to 20 hrs in presence of xylose; type: functional, organism-based; procedure, shortened: as §3
[28] = tested on: Staphylococcus aureus; assay: Antibacterial activity against methicillin-resistant Staphylococcus aureus NRS70 in ICR mouse neutropenic thigh infection model assessed as reduction in bacterial load at 20 mg/kg, sc tid administered every 8 hrs starting from 1 hr post infection and measured 7 hrs post last dose; type: functional, organism-based
Procedure, shortened: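 Female ICR mice (n = 8 per group) made neutropenic with ip cyclophosphamide 200 mg/kg at 4 days and 1 day pre-infection; 100 μL NRS70 (~1×10^6 CFU/mL in brain–heart infusion) injected im into right thigh; sc doses at 1, 9, 17 h; thighs harvested at 24 h, homogenized, plated in triplicate on LB agar; log10 CFU/g.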

[29] = tested on: Staphylococcus aureus; assay: Antibacterial activity against Staphylococcus aureus COL expressing pbp3 antisense plasmid assessed as increase in zone of inhibition after 18 to 20 hrs in presence of xylose; type: functional, organism-based; procedure, shortened: as §3
[30] = tested on: Staphylococcus aureus; assay: Antibacterial activity against Staphylococcus aureus COL expressing pbp2a antisense plasmid assessed as increase in zone of inhibition after 18 to 20 hrs in presence of xylose; type: functional, organism-based; procedure, shortened: as §3
[31] = tested on: Mus musculus; assay: AUC (0 to last) in ICR mouse peritonitis model infected with methicillin resistant Staphylococcus aureus ATCC 27660 at 10 mg/kg, iv administered as single dose measured up to 8 hrs by UPLC analysis; type: ADME, organism-based; set-up: dose 10 mg/kg, time 0 - last, route intravenous; settings: in vivo, 8 h; procedure, shortened: as §2

Structure (SMILES)	MIC [1] [µg/mL]	MIC [2] [µg/mL]	MIC [3] [µg/mL]	MIC [5] [µg/mL]	MIC [7] [µg/mL]	MIC [8] [µg/mL]	MIC [9] [µg/mL]	IC50 [10] [µg/mL]	MIC [11] [µg/mL]	MIC [12] [µg/mL]	MIC [13] [µg/mL]	MIC [14] [µg/mL]	MIC [15] [µg/mL]	MIC [16] [µg/mL]	Activity [18] [%]	MIC [19] [µg/mL]	MIC [20] [µg/mL]	MIC [21] [µg/mL]	MIC [22] [µg/mL]	MIC [23] [µg/mL]	further results
O=C(O)c1cccc(-n2c(/C=C/c3ccc(F)cc3)nc3ccccc3c2=O)c1	128 (≈ 331 µM)	8 (≈ 20.7 µM)	128 (≈ 331 µM)	0.125 (≈ 0.324 µM)	≥ 16	1 (≈ 2.59 µM)	> 128	95.5 (≈ 247 µM)	> 128	8 (≈ 20.7 µM)	≥ 16	≥ 16	≥ 16	> 128	< 1	≥ 16	8 (≈ 20.7 µM)	> 128	> 128	1 (≈ 2.59 µM)	MIC [4]: 0.25 µg/mL (≈ 0.647 µM); AUClast [6]: 2560 µg·min/mL; MIC [17]: 2 µg/mL (≈ 5.18 µM)
N#Cc1ccc(/C=C/c2nc3ccccc3c(=O)n2-c2cccc(O)c2)cc1	> 128	0.125 (≈ 0.342 µM)	> 128	0.125 (≈ 0.342 µM)	≥ 16	0.06 (≈ 0.164 µM)	> 128	53.6 (≈ 147 µM)	128 (≈ 350 µM)	0.5 (≈ 1.37 µM)	≥ 16	≥ 16	≥ 16	> 128	< 1	≥ 16	0.25 (≈ 0.684 µM)	> 128	64 (≈ 175 µM)	0.03 (≈ 0.0821 µM)	AUClast [24]: 26.8 µg·min/mL; MIC [4]: 0.125 µg/mL (≈ 0.342 µM); MIC [25]: 0.125 µg/mL (≈ 0.342 µM); MIC [17]: 0.5 µg/mL (≈ 1.37 µM)
C#Cc1ccc(/C=C/c2nc3ccccc3c(=O)n2-c2cccc(C(=O)O)c2)cc1																					Activity [26]: inactive; Activity [27]: Active; Activity [28]: Active; Activity [29]: inactive; Activity [30]: Active
CS(=O)(=O)Nc1cccc(-n2c(/C=C/c3ccc(C#N)cc3)nc3ccccc3c2=O)c1	> 128	0.25 (≈ 0.565 µM)	> 128	0.125 (≈ 0.282 µM)	≥ 16	0.125 (≈ 0.282 µM)	> 128	33.4 (≈ 75.5 µM)	> 128	0.5 (≈ 1.13 µM)	≥ 16	≥ 16	≥ 16	> 128	< 1	≥ 16	0.5 (≈ 1.13 µM)	> 128	128 (≈ 289 µM)	0.004 (≈ 0.00904 µM)	AUClast [24]: 31 µg·min/mL; MIC [4]: 0.125 µg/mL (≈ 0.282 µM); MIC [25]: 0.5 µg/mL (≈ 1.13 µM); MIC [17]: 0.25 µg/mL (≈ 0.565 µM)
N#Cc1ccc(/C=C/c2nc3ccccc3c(=O)n2-c2cccc(N)c2)cc1	> 128	4 (≈ 11 µM)	> 128	0.125 (≈ 0.343 µM)	≥ 16	4 (≈ 11 µM)	> 128	77.2 (≈ 212 µM)	> 128	8 (≈ 22 µM)	≥ 16	≥ 16	≥ 16	> 128	3.3	≥ 16	4 (≈ 11 µM)	> 128	16 (≈ 43.9 µM)	0.5 (≈ 1.37 µM)	MIC [4]: 1 µg/mL (≈ 2.74 µM); MIC [25]: 4 µg/mL (≈ 11 µM); AUClast [31]: 204 µg·min/mL
CCO/N=C(\C(=O)N[C@@H]1C(=O)N2C(C(=O)[O-])=C(Sc3nc(-c4cc[n+](C)cc4)cs3)CS[C@H]12)c1nsc(NP(=O)(O)O)n1																					Activity [26]: Active; Activity [27]: Active; Activity [29]: Active; Activity [30]: Active
CC(=O)Nc1cccc(-n2c(/C=C/c3ccc(C#N)cc3)nc3ccccc3c2=O)c1	> 128		> 128	0.06 (≈ 0.148 µM)	≥ 16	0.125 (≈ 0.308 µM)	> 128	51 (≈ 125 µM)	128 (≈ 315 µM)	4 (≈ 9.84 µM)	≥ 16	≥ 16	≥ 16	> 128	< 1	≥ 16	1 (≈ 2.46 µM)	> 128	64 (≈ 157 µM)	0.25 (≈ 0.615 µM)	AUClast [24]: 38 µg·min/mL; MIC [17]: 1 µg/mL (≈ 2.46 µM)

Source: ChEMBL document CHEMBL3817745, “Structure-Activity Relationship for the 4(3H)-Quinazolinone Antibacterials” (J Med Chem, 2016)
